Shown are actives, neighbours in structure and some others; about 2.7% of the full set was active somewhere.
ASAP1 inh = inhibitors of human ASAP1 ArfGAP activity | Q9ULH1 | ASAP1-stimulated ARF1 GTP hydrolysis, GDP FP detection | inhibition, % at 16.5 µM | actives 0.19% (n = 360,000); in the data active = inhibition above about 25%;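 also: 0% = vehicle with enzyme and substrate and 100% = no enzyme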
Rev-erbA mod = modulators of human Rev-erb alpha DNA binding | actives 0.79% (n = 370,000) | Rev-erbα–FITC-DNA binding, fluorescence polarization, 90 min | P20393 | activity, % at 10 µM;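 active = activity above about 14%, limit read from the data; passing the limit was not always enough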;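 also: 0% = DMSO wells with 35 nM protein and 100% = DMSO wells with 750 nM protein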
Target sequence (P20393 whole entry, looked up): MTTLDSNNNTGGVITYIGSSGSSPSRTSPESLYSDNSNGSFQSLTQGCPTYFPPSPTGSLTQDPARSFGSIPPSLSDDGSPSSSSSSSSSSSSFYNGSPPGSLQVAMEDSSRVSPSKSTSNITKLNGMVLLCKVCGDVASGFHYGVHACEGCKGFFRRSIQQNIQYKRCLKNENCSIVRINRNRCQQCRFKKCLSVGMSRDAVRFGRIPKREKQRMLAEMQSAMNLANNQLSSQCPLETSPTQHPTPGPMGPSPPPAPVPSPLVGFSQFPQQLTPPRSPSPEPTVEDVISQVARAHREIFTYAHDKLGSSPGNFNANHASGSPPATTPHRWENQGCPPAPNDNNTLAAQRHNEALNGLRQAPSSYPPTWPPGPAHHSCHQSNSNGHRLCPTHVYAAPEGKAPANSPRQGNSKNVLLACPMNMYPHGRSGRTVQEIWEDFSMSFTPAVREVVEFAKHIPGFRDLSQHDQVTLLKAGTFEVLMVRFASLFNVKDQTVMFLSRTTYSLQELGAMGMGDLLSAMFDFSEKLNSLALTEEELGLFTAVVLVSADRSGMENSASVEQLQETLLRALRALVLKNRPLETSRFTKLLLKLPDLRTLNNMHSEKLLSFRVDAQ
bovine MsrA act = bovine methionine sulfoxide reductase A activation; actives 0.3% (n = 360,000); activation, % at 10.6 µM; purified bovine MsrA, absorbance read-out; in the data active = activation above about 7.5%;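 also: 0% = vehicle and 100% = reference activator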
MsrA inh = bovine MsrA inhibition; actives 0.75% (n = 360,000); inhibition, % at 15.5 µM; AID 651718; purified bovine MsrA, absorbance read-out; in the data active = inhibition above about 4.5%;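 also: 0% = vehicle wells with enzyme and 100% = reference inhibitor wells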
sPLA2-III inh = Blocks human group III sPLA2 activity; QFRET BODIPY PC-A2 liposome hydrolysis, fluorescence; actives 0.56% (n = 370,000); inhibition, % at 12.2 µM; AID 743126; Q9NZ20;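 active = inhibition above mean plus 3 SD of compounds lying within the high and low control bounds, cut at about 19% in these data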;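 also: 0% = median of test compound wells and 100% = no enzyme DMSO wells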
ARFGAP1 inh = rat ARFGAP1 inhibition; actives 0.26% (n = 360,000); Q62848; Arfgap1-stimulated ARF1 GTP hydrolysis, GDP FP detection; AID 651572; inhibition, % at 16.5 µM;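 active = inhibition above a per-plate limit, mean inhibition of low control wells plus 3 SD, cut at about 25% in these data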;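 also: 0% = DMSO wells with enzyme and 100% = wells lacking Arfgap1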
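Assay system: Rat Arfgap1 GAP domain (His6, aa 1-136), purified enzyme | Buffer or medium: HEPES 25 mM pH 7.5, NaCl 150 mM, MgCl2, DTT | Schedule: GTP hydrolysis reaction 2 h at 25 °C | Signal: FP of antibody-bound GDP Alexa 633 tracer, ex 620/em 688 nm | Measure: Percent inhibition of Arfgap1-stimulated GTP hydrolysis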
MsrA act confirm = confirmation of bovine methionine sulfoxide reductase A activators; purified bovine MsrA, absorbance read-out; actives 12% (n = 1,000); shares compounds with bovine MsrA act; activation, % at 10.6 µM; in the data active = activation above about 4%;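 also: enzyme coupled to thioredoxin and thioredoxin reductase with NADPH; 0% = vehicle wells and 100% = reference activator wells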
Numbers without * were called inactive; x = no result given.

SMILES	ASAP1 inh	Rev-erbA mod	bovine MsrA act	MsrA inh	sPLA2-III inh	ARFGAP1 inh	MsrA act confirm
CN(CCCC(=O)Nc1ccncc1)S(=O)(=O)c1ccc(Cl)cc1	-2.1	2.7	7.9*	-1.5	-0.1	8.9	1.7
COc1ccc(-c2ccc3c(n2)CCCN3Cc2ccccc2C(F)(F)F)cc1	-8.6	0.0	x	1.7	16.6	-6.4	x
COc1cc(OC)cc(C(=O)NC2CCN(CC(=O)Nc3cccc4ccccc34)CC2)c1	-8.4	-0.1	8.9*	1.0	-13.2	-10.5	-0.7
CS(=O)(=O)c1ccc(C(=O)Nc2ccc(N3CCCC3)cc2)c(Cl)c1	-4.0	-2.9	-3.9	-1.5	7.3	10.4	x
COc1ccc(-c2nnc(SCC(=O)N/N=C\C=C/c3ccco3)n2-c2ccc(C)cc2)cc1	x	-2.7	x	x	-11.6	x	x
CCCNS(=O)(=O)c1ccc(OCC(=O)NCc2ccco2)cc1	-8.8	-1.6	16.1*	-0.4	-1.4	-2.0	1.4
CN(Cc1ccccc1)C(=O)c1csc([C@@H]2C[C@H](O)[C@@H](CO)O2)n1	-9.0	0.5	9.3*	-0.2	1.7	-3.5	-0.8
COc1ccc(C2Nc3ccccc3C(=O)N2Cc2cccnc2)cc1COc1c(C)cccc1C (centres undefined)	x	-1.9	x	x	-2.7	x	x
COc1cccc(OC)c1OCCOc1ccc(C(=O)c2ccccc2)cc1	-5.6	2.2	18.0*	-0.2	-7.9	2.1	0.9
CC1CCN(CCCNC(=O)c2coc3nc4ccccc4nc23)CC1	0.1	3.8	9.0*	1.1	-4.8	-1.8	-1.5
CCn1c(SCC(=O)Nc2ccccc2-c2ccccc2)nnc1-c1ccc(Cl)cc1	x	-4.2	x	x	-8.5	x	x
C=C1CCC[C@]2(C)C[C@H]3OC(=O)C(CNCCN(CC)CC)[C@H]3CC12 (some centres undefined)	1.7	-3.8	8.4*	-0.9	-1.3	5.3	-1.1
Cc1ccc(/C=N/NC(=O)c2cccnc2)o1	8.6	2.4	-2.7	2.9	0.2	-8.2	x
COC(=O)c1nnn(CC(=O)Nc2cc(Cl)ccc2C)c1C(=O)OC	2.0	-4.7	-1.5	-0.2	-0.6	7.2	x
COCC(=O)N(C)[C@H]1C[C@H]2c3[nH]c4c(-c5ccc6c(c5)OCO6)cccc4c3CCN2C(=O)[C@H]1[C@H](C)O	x	4.1	x	x	-22.2	x	x
CC1(C)Cc2c(sc(NC(=S)NC(=O)c3ccccc3)c2C(=O)O)CO1	7.1	-5.2	-2.3	1.3	7.4	-2.7	x
COc1ccccc1S(=O)(=O)N(C)C[C@H]1Oc2cc(Br)ccc2S(=O)(=O)N([C@@H](C)CO)C[C@H]1C	-9.6	-1.3	-2.5	0.2	-8.0	0.7	x
CC1(C)CNC(=O)c2sc(N3CCCCC3)nc2C1	3.1	-3.3	8.0*	0.3	-2.4	8.8	-2.3
COc1ccc(C2CC(c3cccs3)=Nc3ccccc3S2)cc1 (centres undefined)	5.3	2.0	10.1*	2.8	10.7	-1.4	-0.6
O=C(Nc1ccc(F)cc1)N1CCN(c2nc3ccccc3s2)CC1	-0.2	1.4	8.0*	-0.3	-0.2	1.8	0.7
Brc1ccccc1OCCN1CCOCC1	-2.1	3.9	9.5*	-0.7	-4.9	3.7	-2.8
COC(=O)c1ccccc1NC(=O)c1cnc2sccn2c1=O	1.1	3.4	-2.5	1.5	4.3	-9.9	x
O=C1c2ccccc2S(=O)(=O)c2cc(C(=O)N(c3ccccn3)c3ccccn3)ccc21	7.7	0.5	8.0*	-1.1	7.0	-0.1	2.9
CCC(Oc1ccccc1C)C(=O)N1CCCN(C)CC1 (centres undefined)	2.7	0.5	14.2*	-0.2	8.8	15.7	-1.1
O=C(NC(=S)NNC(=O)c1ccccc1[N+](=O)[O-])c1ccc(Br)cc1	-14.6	-1.7	10.0*	-1.5	-4.4	3.4	-0.7
SMILES	ASAP1 inh	Rev-erbA mod	bovine MsrA act	MsrA inh	sPLA2-III inh	ARFGAP1 inh	MsrA act confirm
CC(=O)OC[C@H]1O[C@@H](n2ccc(=O)[nH]c2=S)C(OC(C)=O)C1OC(C)=O (some centres undefined)	3.8	2.2	-5.5	1.2	-8.0	-8.2	x
COc1ccc(NC(C)=O)c([N+](=O)[O-])c1[N+](=O)[O-]	9.4	-0.9	0.6	0.9	-6.0	6.1	x
COc1ccc2c(c1)CO[C@H]([C@H](O)CO)[C@H]2/C=C/c1ccccc1	x	15.5	x	x	-4.4	x	x
COc1cc(/C=N/NC(=O)c2cccc([N+](=O)[O-])c2)ccc1OCc1ccc(C)cc1	5.0	-14.1	8.3*	-1.1	1.3	9.3	-1.4
COc1ccc(NC(=O)c2cnn(-c3ccccc3)c2C)cc1	-5.2	-1.1	-2.3	0.3	6.3	0.7	x
CCN(CC)c1ccc2nc3ccccc3[n+](CC)c2c1	x	x	33.6*	x	x	x	19.2*
OCc1ccccc1SSc1ccccc1CO	15.4	-1.7	11.4*	0.7	8.1	2.1	6.4*
CC(=O)Oc1c(S(=O)(=O)c2ccccc2)c(C)nn1C(C)(C)C	3.7	-0.3	10.2*	-0.2	1.8	-6.2	-2.4
C[C@@H]1CN([C@H](C)CO)C(=O)CCCn2nncc2CO[C@@H]1CN(C)S(=O)(=O)c1ccc2c(c1)OCCCO2	-4.4	-8.4	11.8*	-1.6	2.5	-5.6	1.5
O=C(C[C@H]1C[C@@H]2c3cc(NS(=O)(=O)c4ccccc4)ccc3O[C@@H]2[C@H](CO)O1)N1CCOCC1	6.7	-4.2	14.5*	0.8	18.0	12.7	-5.6
CCCOc1ccc(C(=O)Nc2ccc(N(C)C)cc2)cc1	-1.6	3.0	-5.4	1.2	13.5	-3.4	x
CCN(CC)S(=O)(=O)c1cc(NC(=O)COC(=O)CCC(=O)c2cccs2)ccc1C	9.3	-1.1	8.4*	1.6	-13.6	3.9	-0.4
O=C(O)c1cc(-c2ccc(Cl)cc2)n[nH]1	-26.0	0.9	9.2*	-0.2	8.0	-0.2	-1.6
CCSc1nc2cc(C(=O)OC)ccc2c(=O)n1CC	-10.6	6.1	-2.7	0.1	10.1	4.8	x
NC(=O)C1CCN(c2nc(-c3ccc(OCc4ccccc4)cc3)cs2)CC1	x	-0.6	x	x	18.6	x	x
Cc1nn(CCC(=O)NNC(=S)Nc2cccc(Cl)c2)c(C)c1[N+](=O)[O-]	0.4	-1.9	11.1*	0.2	15.4	5.8	0.0
O=C(CSc1nc2ncccc2[nH]1)c1cccc([N+](=O)[O-])c1	-5.0	-3.5	8.8*	-0.4	-51.1	-3.6	-2.4
CN(C)C(=O)C[n+]1ccc(C(N)=O)cc1	-7.0	0.1	-1.7	0.4	10.6	-12.9	x
